Usually IC50 stands for the concentration that inhibits the measured activity by half.

Data set [1] in a line: Cytotoxicity against human SPCA2 cells after 48 hrs by MTT assay. The following applies: SPCA2, 48 h. It is filed as functional, cell-based. Summed up:
(§1)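 Cells grown overnight in DMEM + 10% FBS at 37 °C under 5% CO2, then given a range of compound concentrations for 48 h. MTT added for about 4 h, medium replaced by DMSO, absorbance read at 570/630 nm. IC50 reported as mean ± SD of five independent experiments.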

Data set [2] in a line: Cytotoxicity against human NCI-H460/DOX cells after 48 hrs by MTT assay. It is filed as functional, cell-based. The following applies: NCI-H460, 48 h. The procedure, abridged:
as §1

The next data set deals with HepG2. Description: Cytotoxicity against human HepG2 cells after 48 hrs by MTT assay. It is filed as functional, cell-based. The note with it: HepG2, 48 h. Summed up: as §1
(In general: Tetrazolium assays rely on reduction of a dye to a coloured formazan, in cell work by metabolically active cells.)

A further data set deals with T-24. Description: Cytotoxicity against human T24 cells after 48 hrs by MTT assay. It is filed as functional, cell-based. The note with it: T-24, 48 h. Summed up:
as §1

The test system of data set [3] is NCI-H460. Description: Cytotoxicity against human NCI-H460 cells after 48 hrs by MTT assay. It counts as functional, cell-based. The following applies: NCI-H460, 48 h. Summed up: as §1
The subject of data set [4] is NCI-H460. Description: Cytotoxicity against human NCI-H460 cells harboring pNF-kB-Luc assessed as reduction in cell viability after 7 hrs by MTT assay relative to control. The arrangement: concentration or dose not given beside the values. The following applies: nci-h460, 7 h.
Another data set concerns MGC-803. The data set can be described thus: Cytotoxicity against human MGC803 cells after 48 hrs by MTT assay. It counts as functional, cell-based. The note with it: MGC-803, 48 h. Summed up:
as §1

The next data set concerns L02. The data set can be described thus: Cytotoxicity against human HL7702 cells after 48 hrs by MTT assay. The note with it: L02, 48 h. It counts as cell-based. The procedure, abridged:
as §1

For a further data set, the system named is A549. The data set can be described thus: Cytotoxicity against human A549 cells after 48 hrs by MTT assay. It is filed as functional, cell-based. The following applies: A549, 48 h. Summed up:
as §1

Data set [5] is described as follows: Resistant factor, ratio of IC50 for human HepG2/DOX cells to IC50 for human HepG2 cells. It is filed as functional.
Data set [6] can be described thus: Inhibition of TNFalpha-induced NF-kB (unknown origin) activation expressed in human NCI-H460 cells after 7 hrs by luciferase reporter gene assay. It counts as cell-based. The following applies: NCI-H460, 7 h. Summed up: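 NCI-H460 cells transiently co-transfected with pNF-κB-Luc reporter and pSV-β-galactosidase internal control by lipofectamine. Medium changed after 6 h, then 6 h further culture. TNF-α (15 ng ml–1) plus compound given together for 7 h. Luciferase ratio to TNF-α-only cells, corrected for non-TNF background and viability. IC50 from sigmoidal variable-slope fit.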
(In general: Reporter assays use an easily measured gene product as a stand-in for the process of interest.)

A short description of data set [7]: Cytotoxicity against human HepG2/DOX cells after 48 hrs by MTT assay. It is filed as functional, cell-based. The procedure, abridged:
as §1

Data set [8] can be described thus: Resistant factor, ratio of IC50 for human NCI-H460/DOX cells to IC50 for human NCI-H460 cells. It is filed as functional.

Consider `CC(=O)O[C@H]1CC[C@]2(C)[C@H]3CC=C4[C@@H]5[C@@H](C)[C@H](C)CC[C@]5(C(=O)Nc5ccc(C)cc5)CC[C@@]4(C)[C@]3(C)CC[C@H]2C1(C)C`, for which the IC50 in data set [1] was determined as 11.2 µM; in data set [2], 13.5 µM; in the data set with HepG2 it was 12.5 µM; in the data set with T-24 it was 10.6 µM; in the data set with NCI-H460 [3], 9.6 µM; in the data set on MGC-803, 13.4 µM. The IC50 was greater than 50 µM in the data set on L02, 10.3 µM in the data set with A549, 2.26 µM in data set [6] and 20.4 µM in data set [7]. Further, in the data set on NCI-H460 [4], the Activity is reported as less than 5%. The “Ratio IC50” value in data set [5] is 1.63; in [8] it was 1.4.

For `C[C@H]1[C@H](C)CC[C@]2(C(=O)Nc3ccccc3)CC[C@]3(C)C(=CC[C@@H]4[C@@]5(C)CCC(=O)C(C)(C)[C@@H]5CC[C@]43C)[C@H]12`, the IC50 is 13.5 µM in data set [1]; 25.7 µM in data set [2]; 18.1 µM in the data set with HepG2; 13.6 µM with T-24; 12.9 µM in the data set on NCI-H460 [3]; 15.1 µM in the data set on MGC-803. Also, the concentration for half-maximal inhibition (IC50) is greater than 50 µM in the data set on L02, 16.3 µM with A549, 7.13 µM in data set [6] and 36.7 µM in data set [7]. The Activity with NCI-H460 [4] was less than 5%. The “Ratio IC50” value in data set [5] came to 2.02; in data set [8], 1.99.

Consider `COc1ccc(NC(=O)[C@]23CC[C@@H](C)[C@H](C)[C@H]2C2=CC[C@@H]4[C@@]5(C)CC[C@H](OC(C)=O)C(C)(C)[C@@H]5CC[C@@]4(C)[C@]2(C)CC3)cc1`, for which the 50% inhibitory concentration (IC50) in data set [1] worked out at 13.7 µM; in data set [2], 22.6 µM; in the data set with HepG2, 24.5 µM; in the data set on T-24, 23.8 µM; in the data set with NCI-H460 [3], 10.6 µM; with MGC-803 it was 25.2 µM. For the same compound, the concentration for half-maximal inhibition (IC50) in the data set with L02 is greater than 50 µM; with A549, 31.1 µM; in data set [6], 3.64 µM; in [7], 47.1 µM. Further, in the data set on NCI-H460 [4], the Activity is given as less than 5%. The entries for the “Ratio IC50” value in data set [5] and in [8] were 1.92 and 2.12, respectively.

For `CC(=O)O[C@H]1CC[C@]2(C)[C@H]3CC=C4[C@@H]5[C@@H](C)[C@H](C)CC[C@]5(C(=O)Nc5ccccc5)CC[C@@]4(C)[C@]3(C)CC[C@H]2C1(C)C`, the IC50 came to 11.7 µM in data set [1]; 17.2 µM in data set [2]; 12.6 µM in the data set on HepG2; 13.1 µM in the data set on T-24; 11.4 µM in the data set on NCI-H460 [3]; 14.8 µM in the data set with MGC-803. The 50% inhibitory concentration (IC50) in the data set with L02 is greater than 50 µM; with A549 it was 12.9 µM; in data set [6] it was 2.33 µM; in data set [7] it was 27.4 µM. Moreover, the Activity with NCI-H460 [4] was less than 5%. Also, the “Ratio IC50” value in data set [5] is recorded as 2.17; in data set [8], 1.52.

Consider `CC(=O)O[C@H]1CC[C@]2(C)[C@H]3CC=C4[C@@H]5[C@@H](C)[C@H](C)CC[C@]5(C(=O)N5CCN(C)CC5)CC[C@@]4(C)[C@]3(C)CC[C@H]2C1(C)C`, for which the IC50 stood at 29.2 µM in data set [1]; 49.7 µM in [2]; 27 µM in the data set on HepG2; 25.4 µM in the data set on T-24; 21.2 µM in the data set on NCI-H460 [3]; 21.6 µM in the data set with MGC-803. The half-inhibitory concentration (IC50) with L02 was greater than 50 µM; with A549, 24.2 µM; in data set [6], 4.8 µM; in data set [7] it was greater than 50 µM. For the same compound, the Activity with NCI-H460 [4] is listed as less than 5%. The “Ratio IC50” value in data set [8] amounted to 2.35.

As to `Cc1ccc(NC(=O)COC(=O)[C@]23CC[C@@H](C)[C@H](C)[C@H]2C2=CC[C@@H]4[C@@]5(C)CCC(=O)C(C)(C)[C@@H]5CC[C@@]4(C)[C@]2(C)CC3)cc1`, the IC50 in data set [1] came to 15.6 µM; in data set [2], 23.8 µM; with HepG2 it was 20.1 µM; in the data set on T-24 it was 15.7 µM; with NCI-H460 [3] it was 10.9 µM; in the data set with MGC-803, 16.6 µM. The IC50 in the data set with L02 was greater than 50 µM; with A549 it was 13.1 µM; in [6], 8.04 µM; in data set [7], 39.7 µM. Further, the Activity with NCI-H460 [4] was less than 5%. Also, the figures for the “Ratio IC50” value in data set [5] and in data set [8] were 1.98 and 2.18, respectively.

With `CC(=O)O[C@H]1CC[C@]2(C)[C@H]3CC=C4[C@@H]5[C@@H](C)[C@H](C)CC[C@]5(C(=O)Nc5ccc(C)c(C)c5)CC[C@@]4(C)[C@]3(C)CC[C@H]2C1(C)C`, the 50% inhibitory concentration (IC50) in data set [1] was determined as 12.2 µM; in data set [2], 18.9 µM; in the data set with HepG2, 17.4 µM; in the data set with T-24, 16.6 µM; in the data set with NCI-H460 [3], 10.4 µM; in the data set with MGC-803 it was 15 µM. Further, the IC50 in the data set on L02 was greater than 50 µM; with A549 it was 12.4 µM; in data set [6], 4.8 µM; in data set [7], 26.2 µM. Moreover, the Activity with NCI-H460 [4] is on record as less than 5%. In addition, the “Ratio IC50” value in data set [5] amounted to 1.51; in data set [8], 1.81.

On to `Cc1ccc(NC(=O)[C@]23CC[C@@H](C)[C@H](C)[C@H]2C2=CC[C@@H]4[C@@]5(C)CCC(=O)C(C)(C)[C@@H]5CC[C@@]4(C)[C@]2(C)CC3)cc1`, for which the half-maximal inhibitory concentration (IC50) in [1] is 17.3 µM; in data set [2] it was 20.9 µM; in the data set with HepG2, 17.6 µM; in the data set on T-24 it was 20.1 µM; in the data set with NCI-H460 [3] it was 11.9 µM; in the data set on MGC-803 it was 18.6 µM. For the same compound, the IC50 is greater than 50 µM with L02, 17.9 µM in the data set with A549, 5.43 µM in data set [6] and 28.5 µM in data set [7]. Moreover, the Activity with NCI-H460 [4] is less than 5%. The “Ratio IC50” value worked out at 1.62 in data set [5] and 1.76 in data set [8].

`C[C@H]1[C@H](C)CC[C@]2(C(=O)OCC(=O)Nc3ccccc3)CC[C@]3(C)C(=CC[C@@H]4[C@@]5(C)CCC(=O)C(C)(C)[C@@H]5CC[C@]43C)[C@H]12`: the IC50 in [1] worked out at 16.3 µM; in data set [2], 26.6 µM; in the data set on HepG2 it was 24.2 µM; in the data set with T-24, 16 µM; in the data set on NCI-H460 [3], 13.8 µM; with MGC-803, 16.1 µM. In addition, the half-inhibitory concentration (IC50) with L02 was greater than 50 µM; with A549, 14.1 µM; in data set [6] it was 10.3 µM; in [7] it was greater than 50 µM. In addition, the Activity with NCI-H460 [4] is recorded as less than 5%. The “Ratio IC50” value in [8] was 1.94.

With `C[C@H]1[C@H](C)CC[C@]2(C(=O)NCCN(C)C)CC[C@]3(C)C(=CC[C@@H]4[C@@]5(C)CCC(=O)C(C)(C)[C@@H]5CC[C@]43C)[C@H]12`, the half-inhibitory concentration (IC50) in data set [1] turned out to be 6.91 µM; in data set [2], 6.8 µM; with HepG2, 9.05 µM; with T-24, 6.35 µM; in the data set with NCI-H460 [3] it was 4.35 µM; with MGC-803, 7.35 µM. Moreover, the IC50 is greater than 50 µM in the data set on L02, 6.01 µM in the data set with A549, 0.94 µM in data set [6] and 11.4 µM in [7]. Further, in the data set on NCI-H460 [4], the Activity is less than 5%. Also, the “Ratio IC50” value in data set [5] is listed as 1.26; in [8] it was 1.56.

Source of the values: ChEMBL document CHEMBL4261518, “Side chain-functionalized aniline-derived ursolic acid derivatives as multidrug resistance reversers that block the nuclear factor-kappa B (NF-κB) pathway and cell proliferation” (Medchemcomm, 2017).
